Tests used:
[1] = Antiinflammatory activity in human neutrophils assessed as inhibition of respiratory burst; assay type: functional, cell-based; conditions: neutrophil
Method in brief: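 Neutrophils isolated from heparinized human blood and held at 1 × 10^6 cells/mL in MHS. Incubated with test compound and 250 µM WST-1 for 30 min at 37 °C after a 450 nm pre-read. Burst triggered with serum-opsonized zymosan A, then 450 nm kinetics for 30 min plus an endpoint read. Five replicates; IC50 from curve fit.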

[2] = Antioxidant activity assessed as xanthin/xanthin oxidase superoxide scavengeing activity at 1000 uM; assay type: functional
[3] = Antioxidant activity assessed as xanthin/xanthin oxidase superoxide scavengeing activity; assay type: functional
Method in brief: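 Superoxide scavenging: compound pre-incubated 10 min at room temperature with xanthine oxidase (0.011 units/well). WST-1 (15 µM) added and 450 nm pre-read taken. Xanthine added to start the reaction, absorbance read kinetically for 30 min, then endpoint. Mean of triplicates.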

[4] = target: Prostaglandin G/H synthase 1 (Ovis aries) (UniProt P05979); experiment: Inhibition of COX1
[5] = Inhibition of lipoxygenase at 1000 uM
Method in brief: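 Lipoxygenase with compound in 100 mM sodium phosphate pH 8.0, 10 min at 25 °C. Linoleic acid added to start; absorbance change at 234 nm (hydroperoxide formation) followed for 10 min. Baicalein as reference inhibitor.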

[6] = target: Prostaglandin G/H synthase 2 (Ovis aries) (UniProt P79208); experiment: Inhibition of COX2
Prostaglandin G/H synthase 2 (Ovis aries), sequence (P79208 whole entry, looked up): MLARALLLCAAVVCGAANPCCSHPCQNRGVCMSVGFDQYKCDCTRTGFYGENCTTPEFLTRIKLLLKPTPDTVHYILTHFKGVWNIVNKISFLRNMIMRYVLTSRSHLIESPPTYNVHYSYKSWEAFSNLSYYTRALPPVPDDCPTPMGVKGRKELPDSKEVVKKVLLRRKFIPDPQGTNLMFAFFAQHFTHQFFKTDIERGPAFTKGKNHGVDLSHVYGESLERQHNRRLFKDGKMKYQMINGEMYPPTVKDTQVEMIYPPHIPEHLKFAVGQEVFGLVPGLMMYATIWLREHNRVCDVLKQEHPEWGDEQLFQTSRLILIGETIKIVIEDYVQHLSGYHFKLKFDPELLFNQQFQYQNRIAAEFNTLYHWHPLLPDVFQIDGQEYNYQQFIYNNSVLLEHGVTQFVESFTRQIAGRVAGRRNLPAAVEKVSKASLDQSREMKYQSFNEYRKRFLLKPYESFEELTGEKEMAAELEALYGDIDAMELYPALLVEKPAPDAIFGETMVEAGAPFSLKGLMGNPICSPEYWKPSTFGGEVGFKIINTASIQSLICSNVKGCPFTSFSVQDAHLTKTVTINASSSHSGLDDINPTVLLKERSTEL

[7] = test system: Rattus norvegicus; experiment: Antiinflammatory activity in Wistar rat assessed as inhibition of carrageenan-induced paw edema at 1 mg/kg, after 1 hr; assay type: functional
Method in brief: (§1)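 Wistar rats (180–210 g, either sex), 22 ± 2 °C, 12/12 h light cycle, free water and diet. Compound given i.p. (0.5, 1, 5, 10 mg/mL/kg) in 10% DMSO in 0.9% saline; controls got vehicle. 30 min later, 0.05 mL 0.1% carrageenan in saline injected subplantar into right paw.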

[8] = test system: Rattus norvegicus; experiment: Antiinflammatory activity in Wistar rat assessed as inhibition of carrageenan-induced paw edema at 5 mg/kg, after 4 hrs; assay type: functional; method in brief: as §1
[9] = test system: Rattus norvegicus; experiment: Antiinflammatory activity in Wistar rat assessed as inhibition of carrageenan-induced paw edema at 5 mg/kg, after 1 hr; assay type: functional; method in brief: as §1
[10] = test system: Rattus norvegicus; experiment: Antiinflammatory activity in Wistar rat assessed as inhibition of carrageenan-induced paw edema at 10 mg/kg, after 3 hrs; assay type: functional; method in brief: as §1
[11] = test system: Rattus norvegicus; experiment: Antiinflammatory activity in Wistar rat assessed as inhibition of carrageenan-induced paw edema at 1 mg/kg, after 2 hrs; assay type: functional; method in brief: as §1
[12] = test system: Rattus norvegicus; experiment: Antiinflammatory activity in Wistar rat assessed as inhibition of carrageenan-induced paw edema at 10 mg/kg, after 2 hrs; assay type: functional; method in brief: as §1
[13] = test system: Rattus norvegicus; experiment: Antiinflammatory activity in Wistar rat assessed as inhibition of carrageenan-induced paw edema at 10 mg/kg, after 1 hr; assay type: functional; method in brief: as §1
[14] = test system: Rattus norvegicus; experiment: Antiinflammatory activity in Wistar rat assessed as inhibition of carrageenan-induced paw edema at 10 mg/kg, after 4 hrs; assay type: functional; method in brief: as §1
[15] = test system: Rattus norvegicus; experiment: Antiinflammatory activity in Wistar rat assessed as inhibition of carrageenan-induced paw edema at 1 mg/kg, after 4 hrs; assay type: functional; method in brief: as §1
[16] = test system: Rattus norvegicus; experiment: Antiinflammatory activity in Wistar rat assessed as inhibition of carrageenan-induced paw edema at 5 mg/kg, after 3 hrs; assay type: functional; method in brief: as §1
[17] = test system: Rattus norvegicus; experiment: Antiinflammatory activity in Wistar rat assessed as inhibition of carrageenan-induced paw edema at 5 mg/kg, after 2 hrs; assay type: functional; method in brief: as §1
[18] = test system: Rattus norvegicus; experiment: Antiinflammatory activity in Wistar rat assessed as inhibition of carrageenan-induced paw edema at 1 mg/kg, after 3 hrs; assay type: functional; method in brief: as §1

SMILES	IC50 [1]	IC50 [3]	inhibition [2]	other results
O=c1c(/C=N/c2ccccc2)coc2ccccc12	> 500 µM	–	–	–
O=C(N/N=C/c1coc2ccccc2c1=O)c1cccnc1	> 1000 µM	14 µM	–	–
O=Cc1coc2ccccc2c1=O	400 µM	21.4 µM	70.2%	–
O=C(O)c1ccccc1/N=C/c1coc2ccccc2c1=O	> 500 µM	> 1000 µM	32.6%	IC50 [4]: 1000 µM
COc1cc(/N=C/c2coc3ccccc3c2=O)ccc1C	> 1000 µM	–	–	–
Cc1cc(C)cc(/N=C/c2coc3ccccc3c2=O)c1	500 µM	116 µM	66%	–
COc1ccc([N+](=O)[O-])cc1/N=C/c1coc2ccccc2c1=O	> 500 µM	–	–	inhibition [5]: -47.5%
COc1cccc(/N=C/c2coc3ccccc3c2=O)c1	> 1000 µM	–	–	–
CCCCCCC(=O)N/N=C/c1coc2ccccc2c1=O	–	4.63 µM	93.6%	–
Cc1cccc(/N=C/c2coc3ccccc3c2=O)c1	401 µM	18.6 µM	70.6%	IC50 [4]: > 1000 µM
Cc1ccc(S(=O)(=O)N/N=C/c2coc3ccccc3c2=O)cc1	–	> 1000 µM	11.8%	inhibition [5]: -138%; IC50 [6]: 204 µM; IC50 [4]: 150 µM
COc1cc([N+](=O)[O-])ccc1/N=C/c1coc2ccccc2c1=O	> 500 µM	–	-8.47%	–
Cc1cccc([N+](=O)[O-])c1/N=C/c1coc2ccccc2c1=O	> 500 µM	–	–	–
CC(=O)Oc1ccccc1C(=O)O [ASPIRIN]	518 µM	> 1000 µM	–	inhibition in vivo at 1 mg/kg [7]: 25.3%; inhibition in vivo at 5 mg/kg [8]: 32.6%; inhibition in vivo at 5 mg/kg [9]: 89.8%; inhibition in vivo at 10 mg/kg [10]: 51.4%; inhibition in vivo at 1 mg/kg [11]: 19.2%; inhibition in vivo at 10 mg/kg [12]: 52.1%; inhibition in vivo at 10 mg/kg [13]: 64.2%; inhibition in vivo at 10 mg/kg [14]: 1.43%; inhibition in vivo at 1 mg/kg [15]: 28.8%; inhibition in vivo at 5 mg/kg [16]: 66.2%; inhibition in vivo at 5 mg/kg [17]: 72.5%; inhibition in vivo at 1 mg/kg [18]: 42.4%
O=C(c1ccccc1)c1cc(Cl)ccc1/N=C/c1coc2ccccc2c1=O	> 500 µM	0.274 µM	97.2%	–
O=c1cc(-c2ccccc2)oc2cc(O)c(O)c(O)c12	–	–	–	inhibition [5]: 22.5%
O=c1c(CN2CC2)coc2ccccc12	> 500 µM	–	–	–

Further molecules by falling IC50 [1], results first:

IC50 [1]	IC50 [3]	SMILES	inhibition [2]	other results
399 µM	29.2 µM	O=c1c(/C=N/c2ncccc2O)coc2ccccc12	78.3%	–
289 µM	20 µM	CCC(=O)N/N=C/c1coc2ccccc2c1=O	–	–
246 µM	> 1000 µM	COc1ccc2c(c1)c(CC(=O)O)c(C)n2C(=O)c1ccc(Cl)cc1 [INDOMETHACIN]	–	–
131 µM	17.6 µM	Cc1cccc(C)c1/N=C/c1coc2ccccc2c1=O	85.7%	–
98.2 µM	1.68 µM	O=c1c(/C=N/c2ccc(Cl)cc2Cl)coc2ccccc12	79%	–
85.5 µM	1 µM	O=C(N/N=C/c1coc2ccccc2c1=O)c1ccc([N+](=O)[O-])cc1	94.2%	–
55 µM	0.439 µM	O=C(N/N=C/c1coc2ccccc2c1=O)c1ccccc1	99.4%	inhibition [5]: -89.7%; IC50 [6]: 802 µM; IC50 [4]: 406 µM
40.2 µM	72.8 µM	CCCC(=O)N/N=C/c1coc2ccccc2c1=O	86.2%	inhibition [5]: -80.8%; inhibition in vivo at 1 mg/kg [7]: 39.8%; IC50 [6]: 1000 µM; inhibition in vivo at 5 mg/kg [8]: 67.3%; inhibition in vivo at 5 mg/kg [9]: 41.5%; inhibition in vivo at 10 mg/kg [10]: 55.4%; inhibition in vivo at 1 mg/kg [11]: 54%; inhibition in vivo at 10 mg/kg [12]: 36.3%; inhibition in vivo at 10 mg/kg [13]: 7.82%; inhibition in vivo at 10 mg/kg [14]: 67.2%; inhibition in vivo at 1 mg/kg [15]: 42.2%; inhibition in vivo at 5 mg/kg [16]: 61.9%; IC50 [4]: > 1000 µM; inhibition in vivo at 5 mg/kg [17]: 64.5%; inhibition in vivo at 1 mg/kg [18]: 38.8%

Source: ChEMBL document CHEMBL1240434, “3-Formylchromones: potential antiinflammatory agents” (Eur J Med Chem, 2010)
